The record followed here is ChEMBL document CHEMBL3808351, “Synthesis, biological evaluation, and physicochemical property assessment of 4-substituted 2-phenylaminoquinazolines as Mer tyrosine kinase inhibitors” (Bioorg Med Chem, 2016).

The solubility is how much of the substance goes into solution per volume. A lower solubility goes with a poorly soluble substance. One may read the logP as the decadic logarithm of the partition coefficient of the neutral form, usually between octanol and water. The low end stands for lower lipophilicity, the high end for higher lipophilicity. As a reminder, the IC50 is the concentration at which inhibition is half-maximal. Low values mean inhibition by little substance, high ones a need for much substance. One may read the GI50 as the concentration giving 50% growth inhibition. Higher therefore signals lower sensitivity of the cells.

In brackets after ≈: the same amount, converted by molar mass.

Data set [1] is described as follows: Solubility of the compound in phosphate buffer at pH 7.4 by HPLC-UV method. The data set is classed as physicochemical. The gist of the method: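 Compound stock was 10 mg/mL in DMSO. It was diluted into pH 7.4 phosphate buffer to a final 1% DMSO and stirred 4 h at room temperature, then spun at 10,000 rpm for 5 min. The saturated supernatant was read by HPLC-UV at 254 nm on a C18 column with a MeOH/water gradient. Concentration was taken from an acetonitrile standard curve spanning 0.20–50 µg/mL. Samples were run in triplicate.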

Data set [2] is described as follows: n-octanol-water partition co-efficient, log P of the compound after 24 hrs by HPLC analysis. The data set is classed as physicochemical.
Data set [3] has as its target T1, Tyrosine-protein kinase Mer (Homo sapiens, UniProt Q12866).
T1 sequence (Q12866 whole entry): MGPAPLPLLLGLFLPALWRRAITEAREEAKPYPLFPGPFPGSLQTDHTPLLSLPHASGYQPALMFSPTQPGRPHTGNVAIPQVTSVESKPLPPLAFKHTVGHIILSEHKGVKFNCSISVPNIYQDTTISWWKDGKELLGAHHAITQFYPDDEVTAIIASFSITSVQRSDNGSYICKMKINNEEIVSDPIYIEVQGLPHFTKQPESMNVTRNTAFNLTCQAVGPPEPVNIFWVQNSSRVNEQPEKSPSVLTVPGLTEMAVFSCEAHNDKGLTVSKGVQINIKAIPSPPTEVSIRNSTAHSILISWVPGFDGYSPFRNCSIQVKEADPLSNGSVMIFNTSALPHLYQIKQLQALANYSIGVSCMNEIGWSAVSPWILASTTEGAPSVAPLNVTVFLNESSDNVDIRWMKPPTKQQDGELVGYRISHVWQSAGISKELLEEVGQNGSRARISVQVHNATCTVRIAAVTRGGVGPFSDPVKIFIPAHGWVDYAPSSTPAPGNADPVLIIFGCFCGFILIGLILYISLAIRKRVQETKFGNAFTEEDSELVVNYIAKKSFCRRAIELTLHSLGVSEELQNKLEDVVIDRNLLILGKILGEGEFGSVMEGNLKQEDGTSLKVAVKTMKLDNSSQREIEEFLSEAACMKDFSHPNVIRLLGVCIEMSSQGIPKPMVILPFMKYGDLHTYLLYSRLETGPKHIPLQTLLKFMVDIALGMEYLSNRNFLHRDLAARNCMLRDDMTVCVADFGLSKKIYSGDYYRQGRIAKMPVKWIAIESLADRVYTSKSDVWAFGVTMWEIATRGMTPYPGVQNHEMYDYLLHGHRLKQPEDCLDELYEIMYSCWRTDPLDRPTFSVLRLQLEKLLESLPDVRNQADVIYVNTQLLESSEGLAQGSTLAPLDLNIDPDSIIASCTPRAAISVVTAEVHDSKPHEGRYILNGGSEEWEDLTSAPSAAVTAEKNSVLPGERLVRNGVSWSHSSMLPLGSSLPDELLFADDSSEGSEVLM
The data set can be described thus: Inhibition of MERTK (unknown origin) using EFPIYDFLPAKKK-CONH2 as substrate and ATP after 180 mins by microfluidic capillary electrophoresis method.

For a further data set, the system named is A549. The data set can be described thus: Antiproliferative activity against human A549 cells after 48 hrs by SRB method. In kind it is functional. The conditions noted are these: A549, 48 h. (In general: In SRB staining, fixed cells bind dye roughly in proportion to their protein.)
Data set [4] in a line: Antiproliferative activity against human DU145 cells after 48 hrs by SRB method. The data set is classed as functional. The conditions noted are these: DU-145, 48 h.
Data set [5] can be described thus: Antiproliferative activity against human KBVIN cells after 48 hrs by SRB method. The data set is classed as functional.
Another data set has as its system KB. The data set can be described thus: Antiproliferative activity against human KB cells after 48 hrs by SRB method. The data set is classed as functional.

On to `CNc1nc(Nc2ccc(OC)cc2)nc2ccccc12`, for which the concentration in solution in data set [1] (solubility) came to 6.61 µg/mL (≈ 23.6 µM). Moreover, in data set [2], the logP was 3.21.
In data set [3], `COc1ccc(N(C)c2nc(NCC3CCOCC3)c3ccccc3n2)cc1` returned an IC50 above 30 µM.
Compound `COc1ccc(Nc2nc(NC3CCCC3)c3ccccc3n2)cc1` had a solubility in data set [1] of 10.4 µg/mL (≈ 31.1 µM). The compound further yielded a logP in data set [2] above 5.
`COc1ccc(N(C)c2nc(N3CCOCC3)c3ccccc3n2)cc1` yielded an IC50 in data set [3] above 30 µM.
Take `CCCNc1nc(N(C)c2ccc(OC)cc2)nc2ccccc12`: the solubility in data set [1] was 3.43 µg/mL (≈ 10.6 µM). In addition, the logP in data set [2] was above 5.
The compound `Nc1ccc(Nc2nc(NCCCO)c3ccccc3n2)cc1` registered an IC50 in data set [3] above 30 µM. The 50% growth inhibitory concentration (GI50) with A549 was found to be 17.1 µM; in data set [4] it was 20.8 µM.
Regarding `CCCNc1nc(Nc2ccc(OC)cc2)nc2ccccc12`, the solubility in data set [1] was determined as 4.36 µg/mL (≈ 14.1 µM). Besides, in data set [2], the logP is above 5.
Turning to `COc1ccc(Nc2nc(NCCCO)c3ccccc3n2)cc1`, in data set [1], the concentration in solution (solubility) came to 95.6 µg/mL (≈ 295 µM). The logP in data set [2] amounted to 2.54.
The corresponding values for `Fc1ccc(Nc2nc(NC3CCCC3)c3ccccc3n2)cc1` are 1.54 µg/mL (≈ 4.78 µM) and above 5.
Regarding `Fc1ccc(Nc2nc(N3CCOCC3)c3ccccc3n2)cc1`, the IC50 in data set [3] is above 30 µM.
The compound `Oc1ccc(Nc2nc(NC3CCCC3)c3ccccc3n2)cc1` yielded a solubility in data set [1] of 3.1 µg/mL (≈ 9.68 µM). The logP in data set [2] worked out at 3.95.
In the case of `COc1ccc(N(C)c2nc(NC3CCCC3)c3ccccc3n2)cc1`, in data set [1], the solubility was found to be 1.11 µg/mL (≈ 3.19 µM). Also, in data set [2], the logP is reported as above 5.
Consider `OCCCNc1nc(Nc2ccc(F)cc2)nc2ccccc12`, for which the IC50 in data set [3] was above 30 µM. Besides, the GI50 was 19.3 µM with A549 and 20.6 µM in data set [4].
As for `CC(=O)O[C@H]1C(=O)[C@@]2(C)[C@H]([C@H](OC(=O)c3ccccc3)[C@]3(O)C[C@H](OC(=O)[C@H](O)[C@@H](NC(=O)c4ccccc4)c4ccccc4)C(C)=C1C3(C)C)[C@]1(OC(C)=O)CO[C@@H]1C[C@@H]2O` [PACLITAXEL], the GI50 in data set [5] was found to be 948 nM; in the data set with A549, 0.0049 µM; with KB, 2.6 nM.
`N#Cc1ccc(Nc2nc(NC3CCCC3)c3ccccc3n2)cc1` registered an IC50 in data set [3] above 30 µM. The GI50 (in the data set on A549; in data set [4]) was above 31.3 µM throughout.
`N#Cc1ccc(Nc2nc(NCCCO)c3ccccc3n2)cc1` came in with a solubility in data set [1] of 7.52 µg/mL (≈ 23.5 µM). The compound also yielded a logP in data set [2] of 2.84.
The compound `Nc1ccc(Nc2nc(N3CCOCC3)c3ccccc3n2)cc1` returned an IC50 in data set [3] above 30 µM.
